Results as given in ChEMBL document CHEMBL1139744, “Rapid synthesis of 4-benzylidene and 4-[bis-(4-methoxyphenyl)-methylene-2-substituted phenyl-benzopyrans as potential selective estrogen receptor modulators (SERMs) using McMurry coupling reaction” (Bioorg Med Chem Lett, 2006).
The source made the active and inactive calls. No cut-off for these calls is given here.

Key:
Rattus norvegicus [1] = test: Antagonist activity at ER receptor assessed as inhibition of 17-alpha-ethynylestradiol-induced increase in uterine weight of Sprague-Dawley rat at 10 mg/kg/day, po; type: functional; conditions: for inhibition in vivo at 10 mg/kg/day: Rattus norvegicus, Sprague-Dawley
How it was run: (§1)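 Oral dosing was given alongside 17α-ethynylestradiol (0.02 mg/kg) in rats, with vehicle and EE-alone groups. Fresh uterine weight was expressed as percent of the EE-alone group. Values are means ± SEM of at least six animals per group. Significance was tested against the corresponding EE-alone group (P<0.05, P<0.01).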

Rattus norvegicus [2] = test: Agonist activity at ER receptor assessed as increase in uterine weight of Sprague-Dawley rat at 10 mg/kg/day, po; type: functional
How it was run: (§2)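 Immature female rats were dosed orally once daily on days 28–30 of age, with a vehicle-only control group. At autopsy on day 31, 24 h after the last dose, a vaginal smear was taken and the uterus was excised, blotted and weighed fresh. Agonism was judged by uterine weight gain, vaginal opening and cornification versus vehicle. Values are means ± SEM, n≥6 per group.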

Rattus norvegicus [3] = test: Agonist activity at ER receptor assessed as increase in uterine weight of Sprague-Dawley rat at 10 mg/kg/day, po relative to control; type: functional; how it was run: as §2
MCF7 [4] = test: Antiproliferative activity against MCF7 cells […] after 48 hrs; type: functional; conditions: Homo sapiens; for IC50: MCF7, 48 h
How it was run: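 MCF-7 cells were trypsinized (0.05% trypsin–EDTA), plated at 10⁴ cells/well in MEM at pH 7.4, and left to attach for 24 h at 37 °C under CO₂. Compounds in ethanol/DMSO were added and incubated 48 h. Cells were fixed with cold 10% TCA for 1 h at 4 °C, stained with 0.4% SRB in 1% acetic acid for 30 min, and the stain was extracted with Tris base at pH 10.5. OD was read at 560 nm.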

[5] = target: T1, Estrogen receptor (Rattus norvegicus) (UniProt P06211); test: Displacement of [3H]estradiol from ER in rat uterus […] relative to estradiol
T1 sequence (whole entry): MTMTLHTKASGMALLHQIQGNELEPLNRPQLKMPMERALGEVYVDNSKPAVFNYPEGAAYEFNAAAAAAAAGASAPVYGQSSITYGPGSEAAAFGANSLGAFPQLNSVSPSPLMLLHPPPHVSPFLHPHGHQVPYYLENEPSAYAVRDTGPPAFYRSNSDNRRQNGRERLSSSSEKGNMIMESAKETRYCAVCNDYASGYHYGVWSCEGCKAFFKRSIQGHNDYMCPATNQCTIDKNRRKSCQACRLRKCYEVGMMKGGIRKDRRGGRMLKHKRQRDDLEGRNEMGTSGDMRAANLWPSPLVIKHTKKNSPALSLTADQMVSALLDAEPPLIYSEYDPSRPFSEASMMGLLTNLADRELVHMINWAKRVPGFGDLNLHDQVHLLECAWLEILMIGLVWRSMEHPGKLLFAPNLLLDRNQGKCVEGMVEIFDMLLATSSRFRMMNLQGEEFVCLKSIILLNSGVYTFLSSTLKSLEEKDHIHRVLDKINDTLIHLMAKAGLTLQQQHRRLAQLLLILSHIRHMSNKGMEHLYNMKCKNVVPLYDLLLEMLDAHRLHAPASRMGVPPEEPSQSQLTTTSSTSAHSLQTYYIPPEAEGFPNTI

Rattus norvegicus [6] = test: Activity at ER receptor assessed as additive effect on 17-alpha-ethynylestradiol-induced increase in uterine weight of Sprague-Dawley rat at 10 mg/kg/day, po; type: functional; how it was run: as §1
Rattus norvegicus [7] = test: Antagonist activity at ER receptor assessed as increase in uterine weight in Sprague-Dawley rat at 0.02 mg/kg/day, po; type: functional
Rattus norvegicus [8] = test: Agonist activity at ER receptor assessed as increase in uterine weight in Sprague-Dawley rat at 0.02 mg/kg/day, po; type: functional; how it was run: as §2
Rattus norvegicus [9] = test: Agonist activity at ER receptor assessed as increase in uterine weight of Sprague-Dawley rat at 0.02 mg/kg/day, po relative to control; type: functional; how it was run: as §2
Rattus norvegicus [10] = test: Antagonist activity at ER receptor assessed as inhibition of increase in uterine weight of Sprague-Dawley rat at 10 mg/kg/day, po relative to 17-alpha-ethynylestradiol; type: functional; design: scale not given: the % may be the effect or the level left; how it was run: as §1
MCF7 [11] = test: Antiproliferative activity against MCF7 cells at 3 mg/kg/day after 48 hrs; conditions: Homo sapiens, MCF7, 48 h
Rattus norvegicus [12] = test: Antagonist activity at ER receptor assessed as inhibition of 17-alpha-ethynylestradiol-induced increase in uterine weight of Sprague-Dawley rat at 3 mg/kg/day, po; type: functional; how it was run: as §1
Rattus norvegicus [13] = test: Agonist activity at ER receptor assessed as increase in uterine weight of Sprague-Dawley rat at 3 mg/kg/day, po; type: functional; how it was run: as §2
Rattus norvegicus [14] = test: Agonist activity at ER receptor assessed as increase in uterine weight of Sprague-Dawley rat at 3 mg/kg/day, po relative to control; type: functional; how it was run: as §2
Rattus norvegicus [15] = test: Antagonist activity at ER receptor assessed as inhibition of increase in uterine weight of Sprague-Dawley rat at 3 mg/kg/day, po relative to 17-alpha-ethynylestradiol; type: functional; design: scale not given: the % may be the effect or the level left; how it was run: as §1

Structure (SMILES) | IC50 (MCF7 [4]) | RBA [5] | Activity (Rattus norvegicus [1]) | inhibition in vivo at 10 mg/kg/day (Rattus norvegicus [1]) | Activity (Rattus norvegicus [2]) | Activity (Rattus norvegicus [3]) | Activity (MCF7 [4]) | also measured
COc1ccc(C(=C2CC(c3ccc(O)cc3)Oc3cc(OC)ccc32)c2ccc(OC)cc2)cc1 (centres undefined) | – | 0.097% | 70.33 mg | 17% | 26 mg | 86% | inactive | –
COc1ccc(C(=C2CC(c3ccc(OCCN(C)C)cc3)Oc3cc(OC)ccc32)c2ccc(OC)cc2)cc1 (centres undefined) | – | < 0.001% | – | – | – | – | inactive | –
C#C[C@]1(O)CC[C@H]2[C@@H]3CCc4cc(O)ccc4[C@H]3CC[C@@]21C [ETHINYL ESTRADIOL] | – | – | – | – | – | – | – | Activity (Rattus norvegicus [7]): 66.35 mg; Activity (Rattus norvegicus [8]): 66.35 mg; Activity (Rattus norvegicus [9]): 464%
COc1ccc2c(c1)OC(c1ccc(O)cc1)C/C2=C\c1ccc(OCc2ccccc2)cc1 (centres undefined) | – | 0.02% | 46.33 mg | 29% | 38.3 mg | 153% | inactive | Activity (Rattus norvegicus [10]): 29%
CC/C(=C(\c1ccccc1)c1ccc(OCCN(C)C)cc1)c1ccccc1 [TAMOXIFEN] | – | – | – | – | – | – | – | IC50 (MCF7 [11]): 5.09 µM; Activity (Rattus norvegicus [12]): 52.3 mg; inhibition in vivo at 3 mg/kg/day (Rattus norvegicus [12]; Rattus norvegicus, Sprague-Dawley): 49%; Activity (Rattus norvegicus [13]): 46.32 mg; Activity (Rattus norvegicus [14]): 155%; Activity (Rattus norvegicus [15]): 49%

Further lines, with some results ahead:

IC50 (MCF7 [4]) | RBA [5] | Structure (SMILES) | Activity (Rattus norvegicus [1]) | inhibition in vivo at 10 mg/kg/day (Rattus norvegicus [1]) | Activity (Rattus norvegicus [2]) | Activity (Rattus norvegicus [3]) | Activity (MCF7 [4]) | also measured
6.68 µM | < 0.001% | COc1ccc(C(=C2CC(c3ccc(OCCN4CCCCC4)cc3)Oc3cc(OC)ccc32)c2ccc(OC)cc2)cc1 (centres undefined) | 81.7 mg | 26% | 52.5 mg | 168% | – | –
8.77 µM | 0.013% | COc1ccc(/C=C2\CC(c3ccc(O)cc3)Oc3cc(OC)ccc32)cc1 (centres undefined) | 88.33 mg | – | 17.33 mg | 24% | – | Activity (Rattus norvegicus [6]): 88.33 mg
4.39 µM | 0.095% | COc1ccc(/C=C2\CC(c3ccc(OCCN4CCCCC4)cc3)Oc3cc(OC)ccc32)cc1 (centres undefined) | 104.4 mg | 4% | 24.63 mg | 54% | – | –
2 µM | 0.006% | COc1ccc(/C=C2\CC(c3ccc(OCCN(C)C)cc3)Oc3cc(OC)ccc32)cc1 (centres undefined) | 85.4 mg | 21% | 46.3 mg | 189% | – | –
7.39 µM | 0.095% | COc1ccc(/C=C2\CC(c3ccc(OCCN4CCCC4)cc3)Oc3cc(OC)ccc32)cc1 (centres undefined) | 92.3 mg | 15% | 39.57 mg | 147% | – | –
